Data published in ChEMBL document CHEMBL4373711, “Development of 3,5-Dinitrophenyl-Containing 1,2,4-Triazoles and Their Trifluoromethyl Analogues as Highly Efficient Antitubercular Agents Inhibiting Decaprenylphosphoryl-β-d-ribofuranose 2'-Oxidase” (J Med Chem, 2019).

How the values were obtained:
[1] = Genotoxicity in Salmonella typhimurium TA98 at 30 uM in presence of rat liver S9 fraction by Ames test; format: toxicity, subcellular; settings: salmonella enterica subsp. enterica serovar typhimurium, s9, 30 µM
Outline: (§1)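 Microplate fluctuation Ames reverse-mutation test following kit instructions; TA98 detects frameshift and TA100 base-exchange mutations. Compound at 30 µM final with Aroclor-1254-induced rat liver S9 plus cofactors.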

[2] = Genotoxicity in Salmonella typhimurium TA100 at 30 uM in presence of rat liver S9 fraction by Ames test; format: toxicity, subcellular; settings: salmonella enterica subsp. enterica serovar typhimurium, s9, 30 µM; outline: as §1
[3] = Selectivity index, ratio of IC50 for human A431 cells to MIC>99 for antimycobacterial activity against XDR Mycobacterium tuberculosis Praha 131 after 14 days; format: toxicity; settings: read-out: Selectivity Index
[4] = Selectivity index, ratio of IC50 for human HepG2 cells to MIC>99 for antimycobacterial activity against Mycobacterium tuberculosis H37Rv CNCTC My 331/88 after 21 days; format: toxicity; settings: read-out: Selectivity Index
Outline: (§2)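 SI from HepG2 IC50 and M. tuberculosis MIC. HepG2 cells: DMEM + 10% FBS + 1 mM pyruvate, 10,000/well, 48 h treatment, 0.1% DMSO and 10% SDS controls, MTS absorbance at 490 nm.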

[5] = Selectivity index, ratio of IC50 for human A431 cells to MIC>99 for antimycobacterial activity against Mycobacterium kansasii CNCTC My 235/80 after 21 days; format: toxicity; settings: read-out: Selectivity Index
[6] = Selectivity index, ratio of IC50 for human A431 cells to MIC>99 for antimycobacterial activity against XDR Mycobacterium tuberculosis Praha 131 after 21 days; format: toxicity; settings: read-out: Selectivity Index
[7] = Selectivity index, ratio of IC50 for human HepG2 cells to MIC>99 for antimycobacterial activity against Mycobacterium kansasii CNCTC My 235/80 after 14 days; format: toxicity; settings: read-out: Selectivity Index
[8] = Selectivity index, ratio of IC50 for human HepG2 cells to MIC>99 for antimycobacterial activity against Mycobacterium kansasii CNCTC My 235/80 after 7 days; format: toxicity; settings: read-out: Selectivity Index
[9] = Selectivity index, ratio of IC50 for human A431 cells to MIC>99 for antimycobacterial activity against Mycobacterium avium CNCTC My 330/88 after 21 days; format: toxicity; settings: read-out: Selectivity Index
[10] = Selectivity index, ratio of IC50 for human HepG2 cells to MIC>99 for antimycobacterial activity against Mycobacterium tuberculosis H37Rv CNCTC My 331/88 after 14 days; format: toxicity; settings: read-out: Selectivity Index; outline: as §2
[11] = Selectivity index, ratio of IC50 for human A431 cells to MIC>99 for antimycobacterial activity against Mycobacterium kansasii 6509/96 after 14 days; format: toxicity; settings: read-out: Selectivity Index
[12] = Selectivity index, ratio of IC50 for human HepG2 cells to MIC>99 for antimycobacterial activity against Mycobacterium kansasii CNCTC My 235/80 after 21 days; format: toxicity; settings: read-out: Selectivity Index
[13] = Selectivity index, ratio of IC50 for human HepG2 cells to MIC>99 for antimycobacterial activity against Mycobacterium avium CNCTC My 330/88 after 14 days; format: toxicity; settings: read-out: Selectivity Index
[14] = Selectivity index, ratio of IC50 for human HepG2 cells to MIC>99 for antimycobacterial activity against Mycobacterium kansasii 6509/96 after 7 days; format: toxicity; settings: read-out: Selectivity Index
[15] = Selectivity index, ratio of IC50 for human A431 cells to MIC>99 for antimycobacterial activity against Mycobacterium tuberculosis H37Rv CNCTC My 331/88 after 21 days; format: toxicity; settings: read-out: Selectivity Index
[16] = Selectivity index, ratio of IC50 for human A431 cells to MIC>99 for antimycobacterial activity against Mycobacterium kansasii CNCTC My 235/80 after 7 days; format: toxicity; settings: read-out: Selectivity Index
[17] = Selectivity index, ratio of IC50 for human HepG2 cells to MIC>99 for antimycobacterial activity against XDR Mycobacterium tuberculosis Praha 131 after 21 days; format: toxicity; settings: read-out: Selectivity Index; outline: as §2
[18] = Selectivity index, ratio of IC50 for human A431 cells to MIC>99 for antimycobacterial activity against Mycobacterium kansasii 6509/96 after 7 days; format: toxicity; settings: read-out: Selectivity Index
[19] = Selectivity index, ratio of IC50 for human HepG2 cells to MIC>99 for antimycobacterial activity against Mycobacterium avium CNCTC My 330/88 after 21 days; format: toxicity; settings: read-out: Selectivity Index
[20] = Selectivity index, ratio of IC50 for human HepG2 cells to MIC>99 for antimycobacterial activity against Mycobacterium kansasii 6509/96 after 14 days; format: toxicity; settings: read-out: Selectivity Index
[21] = Selectivity index, ratio of IC50 for human HepG2 cells to MIC>99 for antimycobacterial activity against XDR Mycobacterium tuberculosis Praha 131 after 14 days; format: toxicity; settings: read-out: Selectivity Index; outline: as §2

O=[N+]([O-])c1cc(-c2nnc(SCc3ccccc3)n2Cc2ccccc2)cc([N+](=O)[O-])c1
Activity [1]: Non-Toxic | Activity [2]: Non-Toxic

O=[N+]([O-])c1cc(-c2nnc(SCc3ccccc3)n2Cc2ccccc2)cc(C(F)(F)F)c1
selectivity ratio at 336 h [3]: > 100 | selectivity ratio at 504 h [4]: > 100 | selectivity ratio at 504 h [5]: > 100 | selectivity ratio at 504 h [6]: > 100 | selectivity ratio at 336 h [7]: > 100 | selectivity ratio at 168 h [8]: > 100 | selectivity ratio at 504 h [9]: > 100 | selectivity ratio at 336 h [10]: > 100 | selectivity ratio at 336 h [11]: > 100 | selectivity ratio at 504 h [12]: > 100 | selectivity ratio at 336 h [13]: > 100 | selectivity ratio at 168 h [14]: > 100 | selectivity ratio at 504 h [15]: > 100 | selectivity ratio at 168 h [16]: > 100 | selectivity ratio at 504 h [17]: > 100 | selectivity ratio at 168 h [18]: > 100 | selectivity ratio at 504 h [19]: > 100 | selectivity ratio at 336 h [20]: > 100 | selectivity ratio at 336 h [21]: > 100
